High-throughput results as filed in PubChem BioAssay.
This is a sample that favours compounds with a hit; in the whole collection about 3.8% have one here.
KCNQ1 block = blocks the human KCNQ1 potassium channel. P51787. CHO-K1 KCNQ1, FluxOR thallium flux fluorescence; hits give high values. B-score at 10 µM. 310,000 compounds, 1.3% hits. AID 2642;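 active = compounds whose thallium flux B-score, printed positive for inhibition, exceeds three library SD while starting fluorescence stays within three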;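 also: channel opened by potassium depolarization with thallium stimulus after 20 min compound exposure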
KCNQ1 pot = potentiates or activates the human KCNQ1 potassium channel | CHO-K1 KCNQ1, thallium flux FluxOR fluorescence; hits give high values | AID 2648 | B-score at 10 µM | P51787 | 310,000 compounds, 0.35% hits;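 active = fluorescence ratio B-score, a plate-corrected score, at least three library SD, with initial intensity B-score within 5 SD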
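System: CHO-K1 cells stably expressing KCNQ1 / Medium: assay buffer for compound exposure, DMSO matched across wells / Reagent: thallium- and potassium-containing depolarizing buffer / Compound: one concentration, matched DMSO / Incubation: 20 min compound pretreatment at room temperature / Measured by: kinetic FluxOR fluorescence, 10 s baseline plus 110 s post-stimulus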
hERG rescue = hERG (human) protection from proarrhythmic block; CHO-hERG, FluxOR thallium flux, dofetilide IC70 present; activation (rescue from dofetilide block), less the hit threshold, % at 10 µM; 310,000 compounds, 0.51% hits;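 active = activation above the mean of controls blocked by dofetilide plus 5 SD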;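 also: thallium influx through hERG after potassium depolarization seen as dye fluorescence rise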
KCNK9 inh = human KCNK9 channel inhibition; Q9NPC2; HEK293 KCNK9, FluxOR thallium flux fluorescence; hits give low values; B-score at 10 µM; 310,000 compounds, 1.2% hits; AID 488922;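 active = ratio B-score over 3 SD below the library mean, with starting fluorescence within 5 SD of its mean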;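 also: negative B-score means less thallium flux so channel inhibition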
KCNK3 inh = human KCNK3 channel inhibition, primary screen; O14649; CHO-KCNK3 thallium flux, FluxOR fluorescence; hits give low values; B-score at 10 µM; 340,000 compounds, 0.84% hits; AID 602410;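 active = B-score under library mean minus 4 SD, starting fluorescence ratio at most library mean plus 5 SD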;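 also: more negative B-score means stronger inhibition of thallium flux through KCNK3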
Kir21 inh = Kir2.1 (mouse) channel inhibition | HEK293-Kir2.1, FluxOR thallium flux fluorescence; hits give low values | 310,000 compounds, 0.85% hits | B-score at 10 µM | P35561;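 active = fluorescence ratio B-score at or below minus 3 SD of library scores, with starting-brightness B-score within 2 SD, cut at about -4.2 in these data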;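 also: channel flux triggered by added potassium and thallium sulfate stimulus; B-score of peak minus minimum fluorescence over baseline after thallium stimulus; more negative B-score means stronger Kir2.1 block with less thallium influx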
KCNQ1 block val = confirmation of human KCNQ1 potassium channel inhibitors; 1,600 compounds, 93% hits; AID 588353; inhibition, % at 10 µM; KCNQ1 cell line, FluxOR thallium flux fluorescence; shares compounds with KCNQ1 block;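 active = primary screen active, with duplicate mean exceeding buffer control mean plus 3 SD of buffer wells, cut at about 28% in these data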
CHO Tl flux = KCNQ1 inhibitor counter-screen hit in parental CHO cells; 1,600 compounds, 21% hits; shares compounds with KCNQ1 block; AID 588366; fluorescence ratio (Tl flux) at 10 µM; parental CHO-K1, FluxOR thallium flux fluorescence ratio; hits give low values; zero means no signal rise above baseline;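 active = mean of duplicate thallium-flux fluorescence ratios in parental host cells more than 5 SD below the buffer control mean, cut at about 0.38 in these data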;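 also: ratio is peak minus minimum fluorescence divided by baseline fluorescence; actives read low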
KCNQ1 APC inh = human KCNQ1 inhibition validated by electrophysiology; shares compounds with KCNQ1 block; KCNQ1-CHO cells, automated patch clamp current; calls only at 10 µM; 490 compounds, 20% hits;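 active = KCNQ1 current drop exceeding 3 SD of negative control wells, seen in both duplicate runs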;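 also: steady state current during a 2 s step from -80 to +40 mV; negative values mean current inhibition and positive values mean potentiation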
KCNQ2 spec = selectivity of KCNQ1 inhibitors: inhibition of rat KCNQ2 channel; AID 651746; inhibition, % at 10 µM; KCNQ2 cells, FluxOR thallium flux fluorescence; shares compounds with KCNQ1 block; 1,600 compounds, 71% hits;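 active = mean percent inhibition of the KCNQ2 thallium signal more than 5 SD above the buffer-only control wells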;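 also: KCNQ2 expressed in CHO cells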
KCNQ1-KCNE1 inh = human KCNQ1/KCNE1 inhibition in KCNQ1 specificity screen; shares compounds with KCNQ1 block; KCNQ1/KCNE1 cells, FluxOR thallium flux fluorescence; inhibition, % at 10 µM; 1,600 compounds, 77% hits; AID 652147;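 active = mean percent inhibition of duplicate wells above the buffer-only control mean plus 3 SD of those controls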
Target sequence (P51787 whole entry, looked up): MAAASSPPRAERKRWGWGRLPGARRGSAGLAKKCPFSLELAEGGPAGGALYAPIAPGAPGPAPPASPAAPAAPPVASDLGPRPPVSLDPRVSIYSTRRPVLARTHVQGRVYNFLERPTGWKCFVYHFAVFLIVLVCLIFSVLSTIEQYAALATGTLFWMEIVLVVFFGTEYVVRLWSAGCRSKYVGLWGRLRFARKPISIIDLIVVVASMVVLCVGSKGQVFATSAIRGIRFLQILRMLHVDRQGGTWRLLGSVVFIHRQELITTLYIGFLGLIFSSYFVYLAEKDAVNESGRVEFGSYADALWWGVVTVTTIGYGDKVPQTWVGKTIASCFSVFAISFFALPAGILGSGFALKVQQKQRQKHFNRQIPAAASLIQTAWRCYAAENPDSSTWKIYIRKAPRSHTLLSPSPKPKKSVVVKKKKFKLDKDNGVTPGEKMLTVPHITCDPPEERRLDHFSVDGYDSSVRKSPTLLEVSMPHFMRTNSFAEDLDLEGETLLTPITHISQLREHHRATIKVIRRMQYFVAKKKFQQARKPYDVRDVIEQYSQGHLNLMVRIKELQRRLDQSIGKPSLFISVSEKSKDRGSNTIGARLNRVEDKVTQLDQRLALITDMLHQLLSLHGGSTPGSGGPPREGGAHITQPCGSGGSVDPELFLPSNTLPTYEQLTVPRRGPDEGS
KCNK9 block conf = confirmation of human KCNK9 potassium channel inhibitors. shares compounds with KCNK9 inh. HEK293 KCNK9 cells, FluxOR thallium flux fluorescence. inhibition, % at 10 µM. 4,900 compounds, 43% hits;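 active = thallium signal inhibited by more than 5 SD of the compound-free buffer control wells, on both duplicate plates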
Kir21 sel = selectivity of KCNK9 modulators against mouse Kir2.1 | shares compounds with KCNK9 inh | Kir2.1 cells, FluxOR thallium flux fluorescence | inhibition, % at 10 µM | 4,900 compounds, 4% hits;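 active = thallium signal drop more than 5 SD beyond the mean of the no-compound control wells, seen in both duplicate plates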;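 also: signal is fluorescence rise after thallium addition divided by baseline fluorescence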
HEK293 Tl ctr = non-induced cell nonspecific activity of KCNK9 modulators; shares compounds with KCNK9 inh; inhibition, % at 10 µM; 4,900 compounds, 40% hits; non-induced KCNK9-HEK293, FluxOR thallium flux;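 active = thallium signal drop beyond 5 SD of the untreated control mean, on both duplicate plates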
KCNK3 inh conf = human KCNK3 channel inhibition, confirmation assay. shares compounds with KCNK3 inh. CHO-KCNK3 thallium flux, FluxOR fluorescence; 0% buffer, 100% carvedilol maximal block. ratio percent of control, % at 10 µM. 2,400 compounds, 99% hits. AID 651638;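 active = ratio percent of control, averaged over triplicates, above buffer control mean plus 5 SD, cut at about 64% in these data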;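 also: ratio is the fluorescence rise from min to max over baseline after thallium stimulus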
KCNK3 noninduced = KCNK3 inhibitor counter-screen hit in non-induced cells; 2,400 compounds, 40% hits; shares compounds with KCNK3 inh; non-induced KCNK3 parental cells, FluxOR thallium flux; hits give low values; thallium flux ratio (lower = more inhibition) at 10 µM;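 active = thallium flux ratio, averaged over three wells, more than 5 SD below the buffer control mean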;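 also: host cells are CHO cells without KCNK3 induction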
Each line names hits and unclear results; the compound was inactive in the other large screens (follow-up assays come after a bar, where shown).

CCC(C)c1ccc(NC(=S)NCc2cccs2)cc1 (configuration not stated)	KCNQ1 block 7, KCNK3 inh -9.5 | KCNQ1 block val 90 | CHO Tl flux inactive | KCNQ1 APC inh active | KCNQ2 spec 61% | KCNQ1-KCNE1 inh 95% | KCNK3 inh conf 111 | KCNK3 noninduced inactive
Cc1cc(OCC(=O)Nc2ccc3oc(=O)ccc3c2)ccc1Cl	none
Cc1ccc(Cl)c(OCCCN(C)Cc2ccccc2)c1	none | KCNK9 block conf inactive | Kir21 sel inactive | HEK293 Tl ctr inactive
O=C(C(Cc1ccccc1)n1cccc1)N1CCN(c2cccc(Cl)c2)CC1 (configuration not stated)	KCNQ1 block 8, KCNK3 inh -9.2 | KCNQ1 block val 116 | CHO Tl flux 0.33 | KCNQ2 spec 117% | KCNQ1-KCNE1 inh 158% | KCNK3 inh conf 98 | KCNK3 noninduced 0.14
O=C(CCS(=O)(=O)c1ccccc1)Nc1nc2c(s1)COc1ccccc1-2	KCNQ1 block 6 | KCNQ1 block val 54.0 | CHO Tl flux inactive | KCNQ2 spec 59.3% | KCNQ1-KCNE1 inh 53.5%
CC(Cc1cccs1)NC(=O)Nc1cccc(Cl)c1 (configuration not stated)	KCNQ1 block 9, KCNK9 inh -18, KCNK3 inh -11 | KCNQ1 block val 127 | CHO Tl flux inactive | KCNQ1 APC inh active | KCNQ2 spec inactive | KCNQ1-KCNE1 inh 71% | KCNK9 block conf 53% | Kir21 sel inactive | HEK293 Tl ctr 32% | KCNK3 inh conf 109 | KCNK3 noninduced inactive
O=C(CSc1ccc(Br)c2cccc(Cl)c12)Nc1ccc(S(=O)(=O)Nc2nccs2)cc1	none | KCNK9 block conf inactive | Kir21 sel inactive | HEK293 Tl ctr inactive
CCCCNC(=S)Nc1ccc(SC(F)F)cc1	KCNQ1 block 8, KCNK9 inh -7.7, KCNK3 inh -10 | KCNQ1 block val 91 | CHO Tl flux inactive | KCNQ1 APC inh active | KCNQ2 spec inactive | KCNQ1-KCNE1 inh 61% | KCNK3 inh conf 121 | KCNK3 noninduced 0.15
Cc1cc(C)n(-c2cc(C(C)(C)C)nc3c(-c4ccccc4)cnn23)n1	KCNQ1 block 8, KCNK3 inh -13 | KCNQ1 block val 85 | CHO Tl flux inactive | KCNQ2 spec inactive | KCNQ1-KCNE1 inh 114% | KCNK3 inh conf 108 | KCNK3 noninduced inactive
Cc1cccc(NC(=O)c2ccc(C3SCC(=O)N3CCc3ccccc3)cc2)c1 (configuration not stated)	KCNQ1 block 7 | KCNQ1 block val 99 | CHO Tl flux inactive | KCNQ1 APC inh inactive | KCNQ2 spec 109% | KCNQ1-KCNE1 inh 82%
COc1ccc(-n2nc([N+](=O)[O-])c(=NCCc3ccc(C)cc3)n2O)cc1	none | KCNK9 block conf inactive | Kir21 sel inactive | HEK293 Tl ctr inactive
Cc1ccc(Cl)cc1N1CCN(C(=O)c2cc3c(=O)n(C)c4ccccc4c3n2C)CC1	KCNQ1 block 15, KCNK3 inh -16 | KCNQ1 block val 120 | CHO Tl flux inactive | KCNQ1 APC inh inactive | KCNQ2 spec 126% | KCNQ1-KCNE1 inh inactive | KCNK3 inh conf 137 | KCNK3 noninduced inactive
COC(=O)C(C)Sc1nnc2n(-c3cccc(C)c3)c(=O)c3c4c(sc3n12)CCCC4 (configuration not stated)	KCNQ1 block 6 | KCNQ1 block val 42 | CHO Tl flux inactive | KCNQ2 spec 87% | KCNQ1-KCNE1 inh 52%
CCCN1CCc2c(sc(NC(=O)c3ccc(S(=O)(=O)N(C)c4ccccc4)cc3)c2C(=O)NC)C1	KCNQ1 block 15, KCNK3 inh -9 | KCNQ1 block val 144 | CHO Tl flux 0.28 | KCNQ2 spec inactive | KCNQ1-KCNE1 inh active | KCNK3 inh conf 171 | KCNK3 noninduced 0.055
Cc1cccc(-c2cc(C(=O)Nc3cccnc3)c3ccccc3n2)c1	KCNQ1 block 9, KCNK3 inh -8.9 | KCNQ1 block val 124 | CHO Tl flux 0.37 | KCNQ2 spec 136% | KCNQ1-KCNE1 inh 159% | KCNK3 inh conf 125 | KCNK3 noninduced 0.1
COc1cccc(C(=O)Nc2cccc(-c3ccccc3)c2)c1	KCNQ1 block 9, KCNK3 inh -12 | KCNQ1 block val 148 | CHO Tl flux inactive | KCNQ1 APC inh inactive | KCNQ2 spec 99% | KCNQ1-KCNE1 inh active | KCNK3 inh conf 113 | KCNK3 noninduced inactive
Cn1c(CC(=O)Nc2ccccc2)c(Sc2ccccc2)c2ccccc21	none | KCNK9 block conf inactive | Kir21 sel inactive | HEK293 Tl ctr inactive
C=CCN1C(=O)/C(=C\C=C2\N(C)c3ccccc3C2(C)C)SC1=S	none
COC(=O)c1ccc(NC(=S)NC2CCc3ccccc32)cc1 (configuration not stated)	KCNQ1 block 7, KCNK3 inh -8.8 | KCNQ1 block val 68 | CHO Tl flux inactive | KCNQ2 spec 65% | KCNQ1-KCNE1 inh 58% | KCNK3 inh conf 93 | KCNK3 noninduced inactive
S=C(NCC1CCCCC1)Nc1cccnc1	none
